Experimental data as given in ChEMBL document CHEMBL2331506, “Design, synthesis, antiviral and cytostatic evaluation of novel isoxazolidine nucleotide analogues with a carbamoyl linker” (Bioorg Med Chem, 2013).
The source made the active and inactive calls. How the calls were made is not given here.

Test system: Vaccinia virus
Assay: Antiviral activity against Vaccinia virus Lederle infected in human HEL cells assessed as reduction of virus-induced cytopathogenicity at 250 uM
Format: functional, organism-based
Settings: Orthopoxvirus vaccinia
How it was run: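 Confluent cell monolayers were infected with 100 CCID50 of virus while exposed to varying compound concentrations. Cytopathicity was scored once it was complete in untreated infected controls. EC50 was taken as the concentration that reduced virus-induced cytopathogenicity by 50%.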

Compound | inhibition
CCOP(=O)(OCC)[C@H]1C[C@H](C(=O)Nc2cc(OC)c(OC)cc2C#N)ON1C (mixture of isomers) | inactive
CCOP(=O)(OCC)[C@H]1C[C@H](C(=O)Nc2cc(OC)c(OC)cc2C(C)=O)ON1C (mixture of isomers) | inactive
CCOP(=O)(OCC)[C@@H]1C[C@H](C(=O)Nc2ccc(C)cc2)ON1C (mixture of isomers) | inactive
CCOP(=O)(OCC)[C@@H]1C[C@H](C(=O)Nc2cc(OC)c(OC)cc2C(C)=O)ON1C (mixture of isomers) | inactive
CCOP(=O)(OCC)[C@@H]1C[C@H](C(=O)Nc2ccc([N+](=O)[O-])cc2)ON1C (racemic) | inactive
CCOP(=O)(OCC)[C@@H]1C[C@H](C(=O)Nc2ccc(C(C)=O)cc2)ON1C (racemic) | inactive
CCOP(=O)(OCC)[C@H]1C[C@H](C(=O)Nc2ccc(C)cc2)ON1C (relative stereo) | inactive
CCOP(=O)(OCC)[C@H]1C[C@H](C(=O)Nc2cccc(Br)c2)ON1C (racemic) | inactive
CCOP(=O)(OCC)[C@H]1C[C@H](C(=O)Nc2ccccc2Br)ON1C (mixture of isomers) | inactive
CCOP(=O)(OCC)[C@@H]1C[C@H](C(=O)Nc2ccccc2[N+](=O)[O-])ON1C (mixture of isomers) | inactive
CCOP(=O)(OCC)[C@H]1C[C@H](C(=O)Nc2ccc(Cl)cc2)ON1C (relative stereo) | inactive
CCOP(=O)(OCC)[C@H]1C[C@H](C(=O)Nc2ccc(C#N)cc2)ON1C (racemic) | inactive
CCOP(=O)(OCC)[C@@H]1C[C@H](C(=O)Nc2ccc(F)cc2)ON1C (mixture of isomers) | inactive
CCOP(=O)(OCC)[C@H]1C[C@H](C(=O)Nc2cccc(Cl)c2)ON1C (mixture of isomers) | inactive
CCOP(=O)(OCC)[C@H]1C[C@H](C(=O)Nc2cccc(OC)c2)ON1C (racemic) | inactive
CCOP(=O)(OCC)[C@H]1C[C@H](C(=O)Nc2cc(OC)cc(OC)c2)ON1C (mixture of isomers) | inactive
CCOP(=O)(OCC)[C@@H]1C[C@H](C(=O)Nc2cccc(C#N)c2)ON1C (racemic) | inactive
CCOP(=O)(OCC)[C@H]1C[C@H](C(=O)Nc2ccc(OC)c(OC)c2)ON1C (mixture of isomers) | inactive
CCOP(=O)(OCC)[C@@H]1C[C@H](C(=O)Nc2ccccc2C(C)=O)ON1C (mixture of isomers) | inactive
CCOP(=O)(OCC)[C@@H]1C[C@@H](C(=O)Nc2ccccc2Cl)ON1C (racemic) | inactive
CCOP(=O)(OCC)[C@@H]1C[C@H](C(=O)Nc2cccc(F)c2)ON1C (mixture of isomers) | inactive
CCOP(=O)(OCC)[C@H]1C[C@H](C(=O)Nc2ccccc2C(C)=O)ON1C (mixture of isomers) | inactive
CCOP(=O)(OCC)[C@@H]1C[C@H](C(=O)Nc2cc(OC)cc(OC)c2)ON1C (mixture of isomers) | inactive
CCOP(=O)(OCC)[C@@H]1C[C@H](C(=O)Nc2cccc([N+](=O)[O-])c2)ON1C (mixture of isomers) | inactive
CCOP(=O)(OCC)[C@@H]1C[C@H](C(=O)Nc2ccc(C#N)cc2)ON1C (mixture of isomers) | inactive
CCOP(=O)(OCC)[C@H]1C[C@H](C(=O)Nc2cccc(F)c2)ON1C (mixture of isomers) | inactive
CCOP(=O)(OCC)[C@H]1C[C@H](C(=O)Nc2ccc(C(C)=O)cc2)ON1C (mixture of isomers) | inactive

Compound | inhibition
CCOP(=O)(OCC)[C@@H]1C[C@H](C(=O)Nc2ccc(OC)c(OC)c2)ON1C (mixture of isomers) | inactive
CCOP(=O)(OCC)[C@@H]1C[C@H](C(=O)Nc2cccc(OC)c2)ON1C (mixture of isomers) | inactive
CCOP(=O)(OCC)[C@@H]1C[C@H](C(=O)Nc2ccc(Br)cc2)ON1C (mixture of isomers) | inactive
CCOP(=O)(OCC)[C@H]1C[C@H](C(=O)Nc2cccc([N+](=O)[O-])c2)ON1C (mixture of isomers) | inactive
CCOP(=O)(OCC)[C@H]1C[C@H](C(=O)Nc2ccc(F)cc2)ON1C (racemic) | inactive
CCOP(=O)(OCC)[C@H]1C[C@H](C(=O)Nc2ccc([N+](=O)[O-])cc2)ON1C (mixture of isomers) | inactive
CCOP(=O)(OCC)[C@@H]1C[C@H](C(=O)Nc2ccccc2Cl)ON1C (mixture of isomers) | inactive
CCOc1ccc(NC(=O)[C@H]2C[C@@H](P(=O)(OCC)OCC)N(C)O2)cc1 (racemic) | inactive
CCOP(=O)(OCC)[C@@H]1C[C@H](C(=O)Nc2ccccc2F)ON1C (racemic) | inactive
CCOP(=O)(OCC)[C@H]1C[C@H](C(=O)Nc2ccc(F)cc2F)ON1C (mixture of isomers) | inactive
CCOP(=O)(OCC)[C@H]1C[C@H](C(=O)Nc2cc(OC)c(OC)c(OC)c2)ON1C (mixture of isomers) | inactive
CCOP(=O)(OCC)[C@@H]1C[C@H](C(=O)Nc2cccc(C)c2)ON1C (mixture of isomers) | inactive
CCOc1ccc(NC(=O)[C@H]2C[C@H](P(=O)(OCC)OCC)N(C)O2)cc1 (mixture of isomers) | inactive
CCOP(=O)(OCC)[C@@H]1C[C@H](C(=O)Nc2cccc(C(C)=O)c2)ON1C (racemic) | inactive
CCOP(=O)(OCC)[C@H]1C[C@H](C(=O)Nc2cccc(C#N)c2)ON1C (racemic) | inactive
CCOP(=O)(OCC)[C@@H]1C[C@H](C(=O)Nc2ccc(Cl)cc2)ON1C (mixture of isomers) | inactive
CCOP(=O)(OCC)[C@H]1C[C@H](C(=O)Nc2cccc(C)c2)ON1C (racemic) | inactive
CCOP(=O)(OCC)[C@@H]1C[C@H](C(=O)Nc2ccccc2Br)ON1C (mixture of isomers) | inactive
CCOP(=O)(OCC)[C@@H]1C[C@H](C(=O)Nc2cccc(Cl)c2)ON1C (mixture of isomers) | inactive
CCOP(=O)(OCC)[C@H]1C[C@H](C(=O)Nc2cccc(C(C)=O)c2)ON1C (mixture of isomers) | inactive
CCOP(=O)(OCC)[C@H]1C[C@H](C(=O)Nc2ccccc2F)ON1C (mixture of isomers) | inactive
CCOP(=O)(OCC)[C@H]1C[C@H](C(=O)Nc2ccc(Br)cc2)ON1C (mixture of isomers) | inactive
CCOP(=O)(OCC)[C@@H]1C[C@H](C(=O)Nc2cc(OC)c(OC)c(OC)c2)ON1C (racemic) | inactive
CCOP(=O)(OCC)[C@@H]1C[C@H](C(=O)Nc2cc(OC)c(OC)cc2C#N)ON1C (mixture of isomers) | inactive
CCOP(=O)(OCC)[C@H]1C[C@H](C(=O)Nc2ccccc2[N+](=O)[O-])ON1C (mixture of isomers) | inactive
CCOP(=O)(OCC)[C@@H]1C[C@H](C(=O)Nc2ccc(F)cc2F)ON1C (mixture of isomers) | inactive
CCOP(=O)(OCC)[C@@H]1C[C@H](C(=O)Nc2cccc(Br)c2)ON1C (mixture of isomers) | inactive
